Assay results published in ChEMBL document CHEMBL4513216, “Probing the Open Global Health Chemical Diversity Library for Multistage-Active Starting Points for Next-Generation Antimalarials” (ACS Infect Dis, 2020).

Experiment: Toxicity liver stage against HepG2, at 10uM
Type: cell-based
Design: test concentration 10 uM, cell line HepG2-A16-CD81EGFP
Conditions: human, HepG2-A16-CD81EGFP cells; read-out: INHIBITION
Summary of the method: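 Uninfected HepG2-A16-CD81EGFP cells, 3 × 10^3 per well, 1536-well, plated on prespotted compound at 10 μM final, parasite-free screening media added to match infected plates; puromycin 10 μM positive, DMSO 0.5% negative; run in parallel with 48 h PbLuc assay at 37 °C, 5% CO2; viability by CellTiter-Glo luminescence, normalized to controls.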

SMILES: O=C(c1cnccn1)N1C[C@@H]2OCC(=O)N(CC3CCCCC3)[C@@H]2C1
- cytotoxicity at 10 µM: -4.97%

SMILES: COc1cc2c(cc1OC)C(=O)C(Sc1nnnn1C)C2 (stereo not given)
- cytotoxicity at 10 µM: -13.7%

SMILES: COCCSc1ccc(-n2ccnc2)nn1
- cytotoxicity at 10 µM: 6.11%

SMILES: COCCNC(=O)NCc1cc(-c2ccncc2)n(C2CCCC2)n1
- cytotoxicity at 10 µM: -8.71%

SMILES: CC(C)n1nc(CNc2ncccn2)c2c1CN(S(C)(=O)=O)CC2
- cytotoxicity at 10 µM: -138%

SMILES: CC(C)N1c2sc(-c3ccsc3)nc2CC1C(=O)NC1CC1 (stereo not given)
- cytotoxicity at 10 µM: 8.67%

SMILES: CS(=O)(=O)N1CCOCC12CCN(c1nncs1)CC2
- cytotoxicity at 10 µM: 6.74%

SMILES: CN(C)c1ncnc2c1CCN(c1cc(C(F)(F)F)ncn1)CC2
- cytotoxicity at 10 µM: 9.55%

SMILES: Cc1noc(C2CCCCN2C(=O)NCc2ccco2)n1 (stereo not given)
- cytotoxicity at 10 µM: 0.986%

SMILES: Cc1ccnc(OCC(=O)N2CCC(C(N)=O)CC2)n1
- cytotoxicity at 10 µM: -17.7%

SMILES: CC1CCN(C(=O)c2cc(NC(=O)c3ccccc3)n(C)n2)CC1
- cytotoxicity at 10 µM: 5.17%

SMILES: Cn1nc(C(=O)N2CCCCCC2)cc1NC(=O)c1ccccc1
- cytotoxicity at 10 µM: -0.942%

SMILES: Cc1ncc2c(n1)CCCC2NC(=O)c1cnn(Cc2ccccc2)c1 (stereo not given)
- cytotoxicity at 10 µM: -4.49%

SMILES: Cc1nc2cc(-c3nccn3C)nn2c(N2CCCC2)c1C
- cytotoxicity at 10 µM: 4.53%

SMILES: CC(C)(C)n1cc(C#N)cc1NC(=O)CCNC(=O)c1ccco1
- cytotoxicity at 10 µM: 1.95%

SMILES: Cc1cnn(CC2CN(CC(=O)Nc3c(C)nn(C)c3C)CCO2)c1 (stereo not given)
- cytotoxicity at 10 µM: 1.08%

SMILES: CCOC(C)c1nccn1Cc1cc(C)on1 (stereo not given)
- cytotoxicity at 10 µM: 8.41%

SMILES: Cn1cnnc1C1CCN(c2nc3ccccc3o2)CC1
- cytotoxicity at 10 µM: 14.1%

SMILES: CS(=O)(=O)Nc1cccc(CNC(=O)CCNC(=O)c2cccs2)c1
- cytotoxicity at 10 µM: 0.466%

SMILES: COc1cccc(NC(=O)CCCc2nc(C(C)C)no2)c1
- cytotoxicity at 10 µM: 6.39%

SMILES: Cc1cc(C(=O)N(CC2CCCO2)c2ccncc2)c(C)o1 (stereo not given)
- cytotoxicity at 10 µM: -8.97%

SMILES: O=C(NCc1nnc2n1CCCCC2)N(Cc1ccncc1)C1CC1
- cytotoxicity at 10 µM: 9.66%

SMILES: CC(C#N)CSc1ccccc1NCC(=O)Nc1ccccc1 (stereo not given)
- cytotoxicity at 10 µM: 6.24%

SMILES: CC1CCN(CCNC(=O)C2CCN(C(=O)NC(C)C)CC2)CC1
- cytotoxicity at 10 µM: 8.21%

SMILES: CCn1cnnc1C1CCN(C(=O)c2ccc3ccccc3n2)CC1
- cytotoxicity at 10 µM: 6.13%

SMILES: CC1(C)CN(CC(F)(F)F)CCN1CC(=O)NC1CCCC1
- cytotoxicity at 10 µM: 10.4%

SMILES: O=C(CNc1ccc(F)cc1OCC(F)(F)F)NCC(F)(F)F
- cytotoxicity at 10 µM: 3.87%

SMILES: Cc1cc(C(=O)CN2CCN(c3ncccn3)CC2)c(C)n1C(C)C
- cytotoxicity at 10 µM: 9.71%

SMILES: CC(=O)NC(C)C(=O)Nc1ccc(OCc2cccc(F)c2)cc1C (stereo not given)
- cytotoxicity at 10 µM: 0.305%

SMILES: O=C(COCC(F)(F)F)NC1CCCc2cc(OC(F)F)ccc21 (stereo not given)
- cytotoxicity at 10 µM: -5.36%

SMILES: O=C(Cc1ccccc1O)NC1CCCN(c2ccccc2F)C1=O (stereo not given)
- cytotoxicity at 10 µM: -13.7%

SMILES: O=C(NCCn1cnnc1C1CC1)c1c(O)cc(F)cc1F
- cytotoxicity at 10 µM: -1.88%

SMILES: Cc1nc2ccccn2c1CN(Cc1cccnc1)CC1CCCO1 (stereo not given)
- cytotoxicity at 10 µM: -7.1%

SMILES: Cc1ccc(CN2CCO[C@@H]3[C@@H](OCc4cccnc4)CC[C@@H]32)o1
- cytotoxicity at 10 µM: 8.37%

SMILES: O=c1ccc2c(n1CC1CC1)CCN(c1ncccn1)CC2
- cytotoxicity at 10 µM: 7.17%

SMILES: CCS(=O)(=O)N1C[C@H]2CC[C@@]3(N=C(C)N(CC(C)C)C3=O)[C@H]2C1
- cytotoxicity at 10 µM: -85%

SMILES: Cc1noc(-c2ccc(N(C)Cc3ccncn3)nc2)n1
- cytotoxicity at 10 µM: 1.11%

SMILES: Cc1nc2c(c(N3CCC(O)(Cn4ccnc4)CC3)n1)CCNCC2
- cytotoxicity at 10 µM: 1.37%

SMILES: Cc1cc(-c2cccc3c2CCNC3)cnc1-n1cnnc1
- cytotoxicity at 10 µM: -0.972%

SMILES: CC(C)(C(=O)NCC1CCN(Cc2ncc[nH]2)C1)c1ccccc1 (stereo not given)
- cytotoxicity at 10 µM: 2.15%

SMILES: Cc1ccc(OCC2CCCN(c3cc(C(N)=O)ccn3)C2)cc1 (stereo not given)
- cytotoxicity at 10 µM: 11.1%

SMILES: O=C1NCCCc2[nH]c(Cc3cccc(F)c3)nc21
- cytotoxicity at 10 µM: -3.47%

SMILES: CCCc1nnc(N2CCN(C3CCCC3)CC2)o1
- cytotoxicity at 10 µM: -13.8%

SMILES: CCc1ocnc1C(=O)N1CCN(c2ccc3ccccc3c2)CC1
- cytotoxicity at 10 µM: 2.99%

SMILES: O=C(c1cc[nH]n1)N1CCc2ccc(S(=O)(=O)N3CCOCC3)cc2C1
- cytotoxicity at 10 µM: 5.18%

SMILES: O=C(NC[C@H]1CCCN1)c1cc(COc2cccc(C(F)(F)F)c2)[nH]n1
- cytotoxicity at 10 µM: -7.59%

SMILES: CCc1cnc(N2CCCOC(CN3CCCC3)C2)nc1 (stereo not given)
- cytotoxicity at 10 µM: -5.77%

SMILES: CCc1cc(C(=O)N2CC[C@@H](c3ccc4c(c3)OCO4)[C@H](O)C2)ccn1
- cytotoxicity at 10 µM: 1.48%

SMILES: CCC(C)NC(=O)NCc1cc2n(n1)CCCN(C1CCCCC1)C2 (stereo not given)
- cytotoxicity at 10 µM: 3.11%

SMILES: Cc1noc([C@@H]2CCCN2C(=O)C2CCN(C(=O)C3CCC3)CC2)n1
- cytotoxicity at 10 µM: -14.4%

SMILES: Cc1n[nH]c(C)c1NC(=O)CN1CCCC1c1noc(C2CC2)n1 (stereo not given)
- cytotoxicity at 10 µM: 2.94%

SMILES: Cc1cc(CN2CCN(c3ccc4nncn4n3)CC2)no1
- cytotoxicity at 10 µM: -4.6%

SMILES: Cc1ccc(CN(C)C(=O)c2ccc(NC3CC3)nc2)o1
- cytotoxicity at 10 µM: -5.57%

SMILES: Cc1nc(C(C)C)sc1C(=O)NCCNc1ncccn1
- cytotoxicity at 10 µM: -2.02%

SMILES: CC(C)n1nc2c(cc1=O)CN(Cc1nc3ccccc3o1)CC2
- cytotoxicity at 10 µM: -2.19%

SMILES: COCCN1CCC(CNC(=O)C2(c3cc(C)cc(C)c3)CC2)CC1
- cytotoxicity at 10 µM: -7.94%

SMILES: Cn1cc(-c2nc(CN3CCOC(Cn4cncn4)C3)cs2)cn1 (stereo not given)
- cytotoxicity at 10 µM: -1.41%

SMILES: Cc1nnc2n1CCN(Cc1csc(-c3ncccn3)n1)C2
- cytotoxicity at 10 µM: -38.1%

SMILES: c1coc(-c2noc(CN3CCc4cncnc4C3)n2)c1
- cytotoxicity at 10 µM: -9.39%

SMILES: O=C(c1ccc(-n2cnnn2)cc1)N1CCCC(n2ccnc2)C1 (stereo not given)
- cytotoxicity at 10 µM: -24.7%

SMILES: Cc1cnn(CC2CCCN2C(=O)c2cccc(S(C)(=O)=O)c2)c1 (stereo not given)
- cytotoxicity at 10 µM: -10.3%

SMILES: CCN(Cc1ccc2c(c1)OCO2)C(=O)NC(C)Cn1ccnc1 (stereo not given)
- cytotoxicity at 10 µM: -13.2%

SMILES: CC(C)(C)c1noc(CCC(=O)NCC2CCS(=O)(=O)C2)n1 (stereo not given)
- cytotoxicity at 10 µM: -18.1%

SMILES: CN(C)c1ncccc1CNc1cc(N2CCCC2CO)ncn1 (stereo not given)
- cytotoxicity at 10 µM: -8.48%

SMILES: CN(Cc1nnc2n1CCC2)C(=O)c1ccc2c(c1)CCO2
- cytotoxicity at 10 µM: -9.33%

SMILES: CCCS(=O)(=O)NC(C)C(=O)NCc1ccc(N2CCN(C)CC2)nc1 (stereo not given)
- cytotoxicity at 10 µM: -20.9%

SMILES: COc1ccccc1CC(=O)N1CCCC1Cn1nc(C)cc1C (stereo not given)
- cytotoxicity at 10 µM: -9.37%

SMILES: N#Cc1cccc(CNC(=O)Nc2cccnc2N2CCCC2)c1
- cytotoxicity at 10 µM: -15.5%

SMILES: Cc1nc(C)n(C2CCCN(C(=O)Cc3csc(C(C)C)n3)C2)n1 (stereo not given)
- cytotoxicity at 10 µM: -15.8%

SMILES: Cc1cc(CN2C[C@H](N3CCOCC3)[C@@H]3OCCC[C@@H]32)oc1C
- cytotoxicity at 10 µM: -139%

SMILES: O=C([C@H]1CN(Cc2cccnc2)C[C@H]2OCC[C@@H]12)N1CCCO1
- cytotoxicity at 10 µM: 8.98%

SMILES: CN1CCC2(C=C(C(=O)N3CCCC3)c3ccccc32)CC1
- cytotoxicity at 10 µM: 1.97%

SMILES: O=C(Cc1cccnc1)N1CCC2(CCN(CC3CCCCC3)C2)CC1
- cytotoxicity at 10 µM: -1.28%

SMILES: CN1CCC2(CCN(CC3CCOCC3)CC2)C1=O
- cytotoxicity at 10 µM: 6.77%

SMILES: CNC(=O)[C@H]1C[C@@H]2CCN(Cc3nccs3)C[C@H]2O1
- cytotoxicity at 10 µM: -75.9%

SMILES: c1cncc(-c2ccc3c(c2)CCC32CCN(Cc3ccco3)CC2)c1
- cytotoxicity at 10 µM: 17.1%

SMILES: C[C@@H]1CN(C2CCOC2)C[C@]12CCN(c1cccnc1)C2=O (stereo not given in full)
- cytotoxicity at 10 µM: 7.49%

SMILES: COCC(=O)N1C[C@@H](OCc2cccnc2)[C@H]2OCCC[C@@H]21
- cytotoxicity at 10 µM: 2.53%

SMILES: COc1ccc(CN2C[C@@H]3OCCN(CCN(C)C)[C@@H]3C2)cc1
- cytotoxicity at 10 µM: -86.9%

SMILES: N#CC1(C(=O)N2C[C@@H]3CC[C@H]2CN(Cc2ccncc2)C3)CCOCC1
- cytotoxicity at 10 µM: -11.9%
